The structures appear in SMILES notation. Activity calls are given as the source filed them. The calls are words filed in the database; no cut-off is given here.

One data set relates to Peritoneal macrophage. Briefly: Cytotoxicity against ICR mouse peritoneal macrophages assessed as reduction in cell viability up to 20 uM measured after 24 hrs by MTT assay. Type of data set: cell-based. In outline: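 Peritoneal macrophages from ICR mice, 2.0×10^4 cells/well in DMEM with 10% FBS. Cells exposed to compound for 24 h, then MTT (5 mg/ml in 0.9% NaCl) added for 4 h at 37 °C in 5% CO2. Absorbance read at 490 nm; final DMSO 0.1%.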

The target in data set [1] is Bone morphogenetic protein receptor type-2 (Homo sapiens) (UniProt Q13873). Briefly: Inhibition of wild-type human partial length BMPR2 (R179 to Q526 residues) expressed in mammalian expression system at 1 uM by Kinomescan method. In outline:
(§1)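 Binding-competition screen on the KINOMEscan platform, run by the provider, with the test compound at 1 μM. Readout is percent of control: (test signal − positive control signal)/(negative control signal − positive control signal) × 100. The DMSO negative control is set as 100% Ctrl and a control compound as 0% Ctrl. Lower values mean stronger hits.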

Data set [2] has as its target Epidermal growth factor receptor (Homo sapiens) (UniProt P00533). Briefly: Inhibition of wild-type human partial length EGFR (R669 to V1011 residues) expressed in bacterial expression system at 1 uM by Kinomescan method. The gist of the method:
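KINOMEscan competition binding panel (98 kinases) run by the provider, compound screened once at 1 μM. Read-out is percent of control: [(test signal − positive control signal)/(negative control signal − positive control signal)] × 100. DMSO negative control sets 100% Ctrl and a control compound sets 0% Ctrl; lower values mean stronger hits.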

In data set [3] the target is Insulin receptor (Homo sapiens) (UniProt P06213). Briefly: Inhibition of wild-type human partial length INSR (P997 to E1318 residues) expressed in mammalian expression system at 1 uM by Kinomescan method. The gist of the method: as §1
Data set [4] deals with Serine/threonine-protein kinase PAK 1 (Homo sapiens) (UniProt Q13153). Briefly: Inhibition of wild-type human partial length PAK1 (S149 to H545 residues) expressed in bacterial expression system at 1 uM by Kinomescan method. The gist of the method:
as §1

Data set [5] deals with Serine/threonine-protein kinase PLK3 (Homo sapiens) (UniProt Q9H4B4). Briefly: Inhibition of wild-type human partial length PLK3 (A42 to L334 residues) expressed in mammalian expression system at 1 uM by Kinomescan method. The gist of the method:
as §1

Data set [6] has as its target Vascular endothelial growth factor receptor 2 (Homo sapiens) (UniProt P35968). Briefly: Inhibition of wild-type human partial length VEGFR2 (R787 to P1253 residues) expressed in mammalian expression system at 1 uM by Kinomescan method. In outline: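 Single-concentration screen at 1 μM on the KINOMEscan panel (98 kinases), run by the platform provider. Results are given as percent of control: % Ctrl = [(test signal − positive control signal)/(negative control signal − positive control signal)] × 100. DMSO serves as negative control (100% Ctrl) and a control compound as positive control (0% Ctrl). Lower values mean stronger binding hits.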

Chain of Vascular endothelial growth factor receptor 2 (Homo sapiens) (P35968 whole entry, the tested form may be a part): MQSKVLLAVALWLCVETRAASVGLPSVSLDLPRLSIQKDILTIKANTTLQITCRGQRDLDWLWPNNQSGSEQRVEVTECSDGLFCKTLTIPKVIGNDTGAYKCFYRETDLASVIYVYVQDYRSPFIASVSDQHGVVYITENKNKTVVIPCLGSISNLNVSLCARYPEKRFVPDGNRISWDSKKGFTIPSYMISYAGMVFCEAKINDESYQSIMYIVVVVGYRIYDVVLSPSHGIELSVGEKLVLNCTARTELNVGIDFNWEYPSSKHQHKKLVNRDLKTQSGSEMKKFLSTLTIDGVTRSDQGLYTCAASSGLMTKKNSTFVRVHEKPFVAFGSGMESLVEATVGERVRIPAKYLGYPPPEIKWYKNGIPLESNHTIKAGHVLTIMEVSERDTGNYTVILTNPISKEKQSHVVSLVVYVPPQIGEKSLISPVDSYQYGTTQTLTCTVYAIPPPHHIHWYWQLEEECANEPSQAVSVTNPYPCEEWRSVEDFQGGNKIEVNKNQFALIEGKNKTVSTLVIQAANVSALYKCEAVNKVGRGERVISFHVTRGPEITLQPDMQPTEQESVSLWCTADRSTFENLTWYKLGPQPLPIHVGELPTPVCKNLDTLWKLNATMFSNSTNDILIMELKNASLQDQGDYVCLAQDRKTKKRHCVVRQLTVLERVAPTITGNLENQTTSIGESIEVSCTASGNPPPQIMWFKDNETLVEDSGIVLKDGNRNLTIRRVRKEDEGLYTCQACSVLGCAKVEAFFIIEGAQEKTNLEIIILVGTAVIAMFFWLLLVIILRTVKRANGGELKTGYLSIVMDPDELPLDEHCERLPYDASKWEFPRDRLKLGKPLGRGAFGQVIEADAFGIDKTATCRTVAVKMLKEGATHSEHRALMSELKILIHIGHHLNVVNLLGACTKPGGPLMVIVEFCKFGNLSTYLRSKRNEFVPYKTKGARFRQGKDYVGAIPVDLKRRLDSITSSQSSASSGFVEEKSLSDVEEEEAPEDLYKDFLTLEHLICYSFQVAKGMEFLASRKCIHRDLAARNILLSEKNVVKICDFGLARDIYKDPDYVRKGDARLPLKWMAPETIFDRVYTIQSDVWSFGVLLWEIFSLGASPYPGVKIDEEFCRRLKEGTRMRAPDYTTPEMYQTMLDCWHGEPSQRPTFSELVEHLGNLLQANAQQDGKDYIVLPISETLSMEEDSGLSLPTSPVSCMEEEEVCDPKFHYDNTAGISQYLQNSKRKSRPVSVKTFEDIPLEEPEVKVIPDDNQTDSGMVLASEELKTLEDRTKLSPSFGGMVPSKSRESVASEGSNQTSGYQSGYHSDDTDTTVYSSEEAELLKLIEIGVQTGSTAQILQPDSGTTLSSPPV
Chain of Serine/threonine-protein kinase PAK 1 (Homo sapiens) (Q13153 whole entry, the tested form may be a part): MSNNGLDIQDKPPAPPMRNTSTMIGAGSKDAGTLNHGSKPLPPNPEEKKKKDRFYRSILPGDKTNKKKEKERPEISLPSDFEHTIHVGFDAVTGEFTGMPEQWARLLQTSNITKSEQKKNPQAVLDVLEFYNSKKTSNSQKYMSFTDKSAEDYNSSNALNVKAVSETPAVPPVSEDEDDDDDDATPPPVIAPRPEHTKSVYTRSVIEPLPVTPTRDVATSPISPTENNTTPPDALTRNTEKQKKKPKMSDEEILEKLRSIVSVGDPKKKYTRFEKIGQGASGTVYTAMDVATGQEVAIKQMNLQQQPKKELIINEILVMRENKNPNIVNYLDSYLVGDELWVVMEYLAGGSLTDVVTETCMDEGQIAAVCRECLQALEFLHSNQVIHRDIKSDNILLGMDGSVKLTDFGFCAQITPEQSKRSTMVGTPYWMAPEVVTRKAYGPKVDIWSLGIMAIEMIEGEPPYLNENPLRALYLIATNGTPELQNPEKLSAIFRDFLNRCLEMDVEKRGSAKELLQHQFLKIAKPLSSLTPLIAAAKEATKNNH
Chain of Serine/threonine-protein kinase PLK3 (Homo sapiens) (Q9H4B4 whole entry, looked up, the tested form may be a part): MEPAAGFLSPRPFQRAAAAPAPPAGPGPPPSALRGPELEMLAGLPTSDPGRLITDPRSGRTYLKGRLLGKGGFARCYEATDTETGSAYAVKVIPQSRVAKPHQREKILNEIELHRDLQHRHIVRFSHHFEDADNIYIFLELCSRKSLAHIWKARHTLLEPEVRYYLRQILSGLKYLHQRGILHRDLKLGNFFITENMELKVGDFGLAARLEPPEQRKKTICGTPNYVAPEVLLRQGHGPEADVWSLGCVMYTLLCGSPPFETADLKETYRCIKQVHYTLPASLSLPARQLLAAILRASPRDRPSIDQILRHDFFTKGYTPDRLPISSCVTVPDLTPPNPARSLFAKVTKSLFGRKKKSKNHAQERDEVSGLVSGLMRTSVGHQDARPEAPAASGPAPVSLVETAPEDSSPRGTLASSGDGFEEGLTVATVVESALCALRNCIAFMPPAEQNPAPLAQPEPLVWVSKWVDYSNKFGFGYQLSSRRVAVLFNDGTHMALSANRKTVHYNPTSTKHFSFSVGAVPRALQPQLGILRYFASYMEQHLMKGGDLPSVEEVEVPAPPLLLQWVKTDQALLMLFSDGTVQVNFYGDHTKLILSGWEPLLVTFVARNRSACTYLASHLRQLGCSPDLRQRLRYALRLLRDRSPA
Chain of Insulin receptor (Homo sapiens) (P06213 28-758 limits assumed): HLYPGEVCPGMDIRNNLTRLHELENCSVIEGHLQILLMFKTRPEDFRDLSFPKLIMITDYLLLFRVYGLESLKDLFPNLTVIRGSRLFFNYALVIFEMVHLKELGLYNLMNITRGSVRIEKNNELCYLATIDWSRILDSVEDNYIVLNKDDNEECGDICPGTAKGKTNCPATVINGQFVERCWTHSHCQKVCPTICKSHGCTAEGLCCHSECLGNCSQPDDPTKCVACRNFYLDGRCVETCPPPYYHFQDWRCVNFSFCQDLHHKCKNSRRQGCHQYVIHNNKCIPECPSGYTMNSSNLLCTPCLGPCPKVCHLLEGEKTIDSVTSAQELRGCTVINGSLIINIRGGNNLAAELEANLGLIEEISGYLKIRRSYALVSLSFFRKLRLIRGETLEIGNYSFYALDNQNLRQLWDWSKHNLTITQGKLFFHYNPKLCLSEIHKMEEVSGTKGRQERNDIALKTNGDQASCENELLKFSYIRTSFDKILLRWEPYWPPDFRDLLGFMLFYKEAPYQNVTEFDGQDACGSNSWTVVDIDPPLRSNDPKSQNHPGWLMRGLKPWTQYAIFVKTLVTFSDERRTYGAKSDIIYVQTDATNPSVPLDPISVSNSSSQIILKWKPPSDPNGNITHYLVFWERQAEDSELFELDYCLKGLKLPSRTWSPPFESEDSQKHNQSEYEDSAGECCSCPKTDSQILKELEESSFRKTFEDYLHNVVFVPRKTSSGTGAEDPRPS
Chain of Insulin receptor (Homo sapiens) (P06213 763-1382 limits assumed): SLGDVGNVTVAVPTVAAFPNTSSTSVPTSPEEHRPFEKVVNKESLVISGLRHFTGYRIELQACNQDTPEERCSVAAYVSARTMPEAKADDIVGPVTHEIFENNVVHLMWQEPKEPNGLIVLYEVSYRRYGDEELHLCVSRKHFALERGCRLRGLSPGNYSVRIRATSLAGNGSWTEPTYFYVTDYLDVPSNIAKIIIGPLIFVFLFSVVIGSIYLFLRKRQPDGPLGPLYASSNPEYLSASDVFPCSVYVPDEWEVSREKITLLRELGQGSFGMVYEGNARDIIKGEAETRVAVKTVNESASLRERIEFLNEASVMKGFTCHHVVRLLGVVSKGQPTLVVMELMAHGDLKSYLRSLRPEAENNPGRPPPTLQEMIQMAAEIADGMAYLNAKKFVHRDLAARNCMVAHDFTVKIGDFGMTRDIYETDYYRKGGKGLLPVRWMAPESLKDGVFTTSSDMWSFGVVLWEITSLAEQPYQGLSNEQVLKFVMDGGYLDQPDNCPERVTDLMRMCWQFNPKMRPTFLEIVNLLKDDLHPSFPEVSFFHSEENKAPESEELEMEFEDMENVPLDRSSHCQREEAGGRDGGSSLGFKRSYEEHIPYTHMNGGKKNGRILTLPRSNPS
Chain of Bone morphogenetic protein receptor type-2 (Homo sapiens) (Q13873 whole entry, the tested form may be a part): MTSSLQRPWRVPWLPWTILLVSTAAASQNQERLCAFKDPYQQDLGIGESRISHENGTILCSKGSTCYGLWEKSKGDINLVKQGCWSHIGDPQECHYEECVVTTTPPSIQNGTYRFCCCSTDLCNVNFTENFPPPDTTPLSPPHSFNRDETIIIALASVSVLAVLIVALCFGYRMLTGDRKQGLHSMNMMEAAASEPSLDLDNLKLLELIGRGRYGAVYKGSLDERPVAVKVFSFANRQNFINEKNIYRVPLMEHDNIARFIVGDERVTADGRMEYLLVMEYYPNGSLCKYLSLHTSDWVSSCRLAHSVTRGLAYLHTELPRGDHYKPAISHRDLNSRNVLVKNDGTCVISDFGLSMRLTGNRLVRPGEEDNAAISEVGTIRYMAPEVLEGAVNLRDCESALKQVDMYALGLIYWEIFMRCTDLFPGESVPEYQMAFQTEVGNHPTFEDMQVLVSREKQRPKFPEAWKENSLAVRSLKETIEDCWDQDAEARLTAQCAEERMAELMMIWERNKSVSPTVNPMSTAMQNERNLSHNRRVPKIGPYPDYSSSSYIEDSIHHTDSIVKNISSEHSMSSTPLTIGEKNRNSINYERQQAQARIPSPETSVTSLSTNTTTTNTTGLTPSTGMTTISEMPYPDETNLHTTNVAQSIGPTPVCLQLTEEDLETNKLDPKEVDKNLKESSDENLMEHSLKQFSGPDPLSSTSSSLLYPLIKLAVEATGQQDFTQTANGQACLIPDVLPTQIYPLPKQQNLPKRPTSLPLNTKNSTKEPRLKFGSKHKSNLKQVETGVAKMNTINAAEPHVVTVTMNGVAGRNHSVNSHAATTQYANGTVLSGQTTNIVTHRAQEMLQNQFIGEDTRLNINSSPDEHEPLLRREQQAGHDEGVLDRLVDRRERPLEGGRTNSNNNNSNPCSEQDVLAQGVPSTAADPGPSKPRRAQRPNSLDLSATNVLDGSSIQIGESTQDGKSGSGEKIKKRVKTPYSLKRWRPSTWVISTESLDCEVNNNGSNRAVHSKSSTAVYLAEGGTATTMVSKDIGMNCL

For the compound `O=C(Nc1ccc2[nH]nc(-c3ccc4[nH]ccc4c3)c2c1)c1c(Cl)cccc1Cl`, the Activity entry in the data set with Peritoneal macrophage is “Non-Toxic”. Moreover, the inhibition result in data set [1], in data set [2], in data set [3], in data set [4], in data set [5] and in data set [6] was “inactive” each time.

The record behind these values is ChEMBL document CHEMBL4304739, “Discovery of 3-(Indol-5-yl)-indazole Derivatives as Novel Myeloid Differentiation Protein 2/Toll-like Receptor 4 Antagonists for Treatment of Acute Lung Injury” (J Med Chem, 2019).
